Activity calls are given as the source filed them. The rule behind the calls is not given here.
Columns and labels:
T47D [1] = assay: Inhibition of hypoxia-induced HIF-1 activation in human T47D cells at 0.1 to 1000 nM by luciferase reporter gene assay; type: cell-based
In short: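 T47D cells (DMEM/F12, 10% FBS) carrying the pHRE3-TK-Luc HIF-1 luciferase reporter were exposed to hypoxia (1% O₂) for 16 h with compound at 0.1, 0.3, 1, 3, 10, 30, 100 and 1000 nM. Cycloheximide at 100 μM served as positive control. Data are from one representative triplicate experiment, mean ± SD.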

T47D [2] = assay: Reduction of hypoxia-induced VEGF mRNA expression in human T47D cells treated after 16 hrs of hypoxia by RT-PCR analysis; type: functional, cell-based
In short: (§1)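 T47D cells held at 1% O2 for 16 h with or without compound. Total RNA measured by real-time RT-PCR, normalized to 18S rRNA, and expressed relative to the normoxic control. Mean of two independent experiments.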

T47D [3] = assay: Reduction of hypoxia-induced GLUT1 mRNA expression in human T47D cells treated after 16 hrs of hypoxia by RT-PCR analysis; type: functional, cell-based; in short: as §1
T47D [4] = assay: Cytotoxicity against human T47D cells assessed as inhibition of cell proliferation after 48 hrs by SRB assay relative to control; type: functional; design: scale not given: the % may be the effect or the level left
MDA-MB-231 = assay: Cytotoxicity against human MDA-MB-231 cells assessed as inhibition of cell proliferation after 48 hrs by SRB assay; type: functional, cell-based
T47D [5] = assay: Reduction of hypoxia-induced VEGF mRNA expression in human T47D cells at 0.1 uM treated after 16 hrs of hypoxia by RT-PCR analysis; type: functional, cell-based
In short: (§2)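 T47D cells were held at 1% O₂ for 16 h with or without compound. Total RNA was isolated and target mRNA was quantified by real-time RT-PCR, normalized to 18S rRNA, and expressed relative to the normoxic control. Values are averages of two independent experiments.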

T47D [6] = assay: Reduction of hypoxia-induced GLUT1 mRNA expression in human T47D cells at 0.1 uM treated after 16 hrs of hypoxia by RT-PCR analysis; type: functional, cell-based; in short: as §2
T47D [7] = assay: Inhibition of electron transport protein complex 1-mediated cellular respiration in digitonin-permeabilized human T47D cells at 30 nM presence of succinate; type: cell-based
T47D [8] = assay: Reduction of hypoxia-induced secreted VEGF protein level in human T47D cells after 16 hrs by ELISA; type: functional, cell-based
In short: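 T47D cells exposed to 1% O2 or 10 μM 1,10-phenanthroline for 16 h with or without compound. Secreted VEGF in conditioned medium measured by ELISA and normalized to cellular protein (micro BCA). Mean with SD, N = 3. One-way ANOVA with Bonferroni post hoc test.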

T47D [9] = assay: Inhibition of 1,10-phenanthroline-induced HIF-1 activation in human T47D cells at up to 10 uM by luciferase reporter gene assay; type: cell-based
In short: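 T47D cells carrying the pHRE3-TK-Luc HIF-1 luciferase reporter. HIF-1 induced chemically with 10 μM 1,10-phenanthroline. Compound tested at concentrations up to 10 μM.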

T47D [10] = assay: Inhibition of tumor angiogenesis in human T47D cells in conditioned medium at 10 nM treated after 16 hrs of hypoxia by HUVEC-based tube formation assay; type: functional, cell-based
In short: (§3)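 Conditioned media collected from T47D cells treated for 16 h, normoxic or hypoxic (1% O2), with or without compound (10 nM). Media applied to HUVECs for tube formation. Relative tube length and branching points counted in three random fields, mean with SD. One-way ANOVA with Bonferroni post hoc test.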

T47D [11] = assay: Inhibition of tumor angiogenesis in human T47D cells in normoxic conditioned medium at 10 nM by HUVEC-based tube formation assay; type: functional, cell-based; in short: as §3
T47D [12] = assay: Inhibition of hypoxia-induced HIF-1alpha protein accumulation in human T47D cell nucleus at 10 to 100 nM treated after 4 hrs of hypoxia by Western blotting; type: functional, cell-based
In short: (§4)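 Nuclear extracts prepared from T47D cells held at 1% O2 for 4 h with or without compound. HIF-1α and HIF-1β protein levels determined by western blot.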

T47D [13] = assay: Inhibition of hypoxia-induced HIF-1beta protein accumulation in human T47D cell nucleus at 10 to 100 nM treated after 4 hrs of hypoxia by Western blotting; type: functional, cell-based; in short: as §4
T47D [14] = assay: Inhibition of oxygen consumption in human T47D cells; type: functional, cell-based
In short: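 Oxygen consumption measured with a Clark-type electrode in non-permeabilized T47D cells. Rotenone served as the complex I reference. Data given as % inhibition versus untreated control, averaged over three independent experiments with SD.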

T47D [15] = assay: Inhibition of electron transport protein complex 2-mediated cellular respiration in digitonin-permeabilized human T47D cells at 10 to 30 nM presence of succinate; type: cell-based
In short: (§5)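 Clark-type oxygen electrode used to follow O2 consumption in T47D cells permeabilized with 10 μM digitonin. Substrates and inhibitors added one after another at set times. For complex I, respiration was started with malate/pyruvate, compound (10 nM) was added, then succinate was added to feed complex II.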

T47D [16] = assay: Inhibition of electron transport protein complex 3-mediated cellular respiration in digitonin-permeabilized human T47D cells at 10 to 30 nM presence of succinate; type: cell-based; in short: as §5
T47D [17] = assay: Inhibition of electron transport protein complex 4-mediated cellular respiration in digitonin-permeabilized human T47D cells at 10 to 30 nM presence of succinate; type: cell-based
T47D [18] = assay: Inhibition of electron transport protein complex 1-mediated cellular respiration in digitonin-permeabilized human T47D cells at 10 nM presence of succinate; type: cell-based; in short: as §5
[19] = Neurotoxicity in Wistar rat cerebellar granule neurons assessed as cell death at 10 nM after 24 hrs using propidium iodide and Hoescht 33342 staining; type: toxicity, cell-based; conditions: neuron, 0.01 µM
In short: (§6)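 Primary cerebellar granule neurons from 6-7-day-old Wistar rat pups, cultured 6-10 days at 37 °C. Cells exposed to compound for 24 h, then stained 20 min with Hoechst 33342 (5 μg/mL) and propidium iodide (1 μg/mL) in pH 7.3 buffer. At least 100 cells scored per treatment. Scoring: PI+ = late apoptotic/necrotic; PI− with condensed or fragmented nuclei = apoptotic; PI− with swollen, fragmented nuclei = early necrotic.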

[20] = Neurotoxicity in Wistar rat cerebellar granule neurons assessed as apoptotic cells at 0.01 uM after 24 hrs using propidium iodide and Hoescht 33342 staining; type: toxicity, cell-based; conditions: neuron; in short: as §6
[21] = Neurotoxicity in Wistar rat cerebellar granule neurons assessed as attached dead cells at 0.1 uM after 24 hrs using propidium iodide and Hoescht 33342 staining; type: toxicity, cell-based; conditions: neuron; in short: as §6

C=CC/C=C\Cc1csc(C(C)(C)[C@@H](C/C=C\C(=C)CCNC(=O)OC)OC(C)=O)n1
inhibition (T47D [1]): Active
inhibition (T47D [2]): Dose-dependent effect
inhibition (T47D [3]): Dose-dependent effect
Activity (T47D [4]): 55%
Activity (MDA-MB-231): Active

C=CC/C=C\Cc1csc(C(C)(C)[C@H](O)C/C=C/C(O)(CO)CCNC(=O)OC)n1 (stereo not given in full)
inhibition (T47D [1]): inactive
inhibition (T47D [5]): inactive
inhibition (T47D [6]): inactive
inhibition (T47D [7]): Active
Activity (MDA-MB-231): Active

C=CC/C=C\Cc1csc(C(C)(C)[C@H](O)C/C=C\C(=C)CCNC(=O)OC)n1 [MYCOTHIAZOLE]
Activity (T47D [8]): Active
inhibition (T47D [1]): Active
inhibition (T47D [9]): inactive
inhibition (T47D [2]): Dose-dependent effect
inhibition (T47D [3]): Dose-dependent effect
inhibition (T47D [10]): Active
inhibition (T47D [11]): inactive
inhibition (T47D [12]): Active
inhibition (T47D [13]): inactive
inhibition (T47D [14]): Dose-dependent effect
inhibition (T47D [15]): inactive
inhibition (T47D [16]): inactive
inhibition (T47D [17]): inactive
inhibition (T47D [18]): Active
Activity (T47D [4]): 55%
Activity (MDA-MB-231): Active
Activity [19]: Toxic
Activity [20]: 85%

C=C(C)[C@H]1Cc2c(ccc3c2O[C@@H]2COc4cc(OC)c(OC)cc4[C@@H]2C3=O)O1 [ROTENONE]
Activity [19]: Toxic
Activity [21]: 60%

From ChEMBL document CHEMBL1250464, “The marine sponge metabolite mycothiazole: a novel prototype mitochondrial complex I inhibitor” (Bioorg Med Chem, 2010)
